Compound activity deposited in PubChem BioAssay by several laboratories.
Compounds with a hit are over-represented: about 5.9% of the library has one in this group of screens.
MT1-MMP txn act: activates MT1-MMP transcription; activation factor at 10 µM; 86,000 tested, 0.16% active; HT1080 MT1-MMP promoter luciferase reporter, luminescence, overnight; hits give high values;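 active = activation factor of at least 2 for MT1-MMP transcription at 10 µM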
Lung fibro prol: blocks proliferation of human lung fibroblasts; LL 47 human lung fibroblast viability, ATP luminescence; hits give low values; viability, % at 10 µM; 85,000 tested, 1.1% active; AID 719;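 active = viability at or below 50% in the single dose screen; inactive = viability above 50%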;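 note: compound exposure lasted 72 h before the ATP readout; 100% = median luminescence of untreated cell-only wells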
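material = human LL 47 lung fibroblast cells | dosing = compounds added from tenfold dosing solution, 0.1% DMSO final | timing = overnight cell rest, 72 h compound treatment at 37 °C | measured by = CellTiter-Glo luminescence measuring cellular ATP | evaluation = % viability versus median cells-only luminescence | control set = cell-only wells, no compound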
H69AR inhibit: growth inhibitors of human H69AR lung tumor cells; H69AR lung tumor viability, ATP luminescence, 72 h; hits give low values; viability, % at 10 µM; 85,000 tested, 6% active;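 active = viability at or below 40%; inactive = viability above 40%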;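 note: multidrug resistant small cell line overexpressing MRP-1 efflux transporter; 100% = mean luminescence of untreated control wells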
HUVEC inhibit: human endothelial cell proliferation inhibition | HUVEC proliferation, CellTiter-Glo luminescence, 72 h; hits give low values | viability, % at 10 µM (by protocol) | 86,000 tested, 1.1% active | AID 648;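 active = viability at or below 30%; inactive = viability above 30%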;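 note: 100% = median luminescence of DMSO-only cell control wells on each plate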
PTK2B oligo ant: Pyk2 (human) oligomerization antagonism; Q14289; Q293 cells, Pyk2 FERM NanoBiT luminescence; hits give low values; z-score (the deposit names both 25 µM and 10 µM); 99,000 tested, 0.83% active;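 active = Z-score of -3 or lower, scaled per plate to the spread of control and sample wells; inactive = z-score above -3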;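 note: negative z-score means lost luminescence so less FERM oligomerization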
Target sequence (Q14289 whole entry, looked up): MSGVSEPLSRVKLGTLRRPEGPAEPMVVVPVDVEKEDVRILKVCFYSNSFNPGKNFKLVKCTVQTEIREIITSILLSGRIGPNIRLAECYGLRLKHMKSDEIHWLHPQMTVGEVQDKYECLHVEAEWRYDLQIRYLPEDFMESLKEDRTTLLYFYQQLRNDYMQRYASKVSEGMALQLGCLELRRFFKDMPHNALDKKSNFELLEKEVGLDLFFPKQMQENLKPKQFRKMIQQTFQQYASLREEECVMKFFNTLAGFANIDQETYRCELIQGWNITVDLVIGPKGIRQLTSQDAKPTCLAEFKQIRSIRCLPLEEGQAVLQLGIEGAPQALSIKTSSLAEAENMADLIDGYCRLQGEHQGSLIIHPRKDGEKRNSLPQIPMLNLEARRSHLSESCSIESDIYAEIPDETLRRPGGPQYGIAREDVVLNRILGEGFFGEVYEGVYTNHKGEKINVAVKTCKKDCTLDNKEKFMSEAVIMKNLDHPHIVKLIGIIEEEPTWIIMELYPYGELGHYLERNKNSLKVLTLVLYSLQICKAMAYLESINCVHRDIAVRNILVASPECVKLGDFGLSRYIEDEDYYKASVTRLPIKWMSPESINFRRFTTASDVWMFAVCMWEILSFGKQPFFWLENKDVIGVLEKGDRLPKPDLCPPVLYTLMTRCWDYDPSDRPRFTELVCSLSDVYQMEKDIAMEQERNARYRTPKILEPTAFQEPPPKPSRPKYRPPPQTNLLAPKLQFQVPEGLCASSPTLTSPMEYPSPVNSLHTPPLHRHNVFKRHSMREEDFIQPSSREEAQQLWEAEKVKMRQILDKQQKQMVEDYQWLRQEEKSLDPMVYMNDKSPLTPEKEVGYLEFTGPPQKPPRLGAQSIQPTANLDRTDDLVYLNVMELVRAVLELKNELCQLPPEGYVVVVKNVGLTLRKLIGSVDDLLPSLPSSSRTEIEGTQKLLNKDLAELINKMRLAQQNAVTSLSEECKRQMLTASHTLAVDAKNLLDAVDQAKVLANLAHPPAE
Jurkat viability: reduces viability or proliferation of Jurkat cells. Jurkat E6.1 viability, ATP luminescence, 48 h. inhibition, % at 4 µM. 56,000 tested, 1.2% active;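 active = inhibition above the mean inhibition of all tested compounds plus 3 SD, cut at about 28% in these data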
The depositor's hits bear a star; / = no result given.

SMILES	MT1-MMP txn act	Lung fibro prol	H69AR inhibit	HUVEC inhibit	PTK2B oligo ant	Jurkat viability
CCC(C)NCCCCOc1ccc(C)cc1[N+](=O)[O-] (centres undefined)	/	/	/	/	1.1	/
Cc1ccc2oc3c(c(=O)c2c1)C(c1cccc(Br)c1)N(Cc1ccco1)C3=O (centres undefined)	1	11*	3.1*	56	0	-8
CC(C)CC(C(=O)NCc1ccccn1)N1C(=O)c2ccccc2C1=O (centres undefined)	1.1	99	88	96	0.97	5
CCOC(=O)c1ccc(N=c2sc(C(=O)OC)cc(=O)n2Cc2ccco2)cc1	0.8	69	1.3*	29*	/	8
Cc1nc(NC(=O)c2ccccc2)sc1-c1csc(NCc2ccco2)n1	1.1	88	18*	67	-0.38	6
CCCCCC(=O)O[C@]1(C(C)=O)CC[C@H]2[C@@H]3CCC4=CC(=O)CC[C@]4(C)[C@H]3CC[C@@]21C	1.2	85	4.8*	71	/	/
O=C(CC1Oc2ccccc2NC1=O)NCc1ccccc1 (centres undefined)	1.1	99	97	97	/	4
C=CCn1c(SCc2ccc(C(=O)OC)cc2)nnc1-c1sc(N)nc1C	/	/	/	/	/	-2
COc1ccc2[nH]c(=O)c(CN(CCO)S(=O)(=O)c3c(C)ccc4nsnc34)cc2c1	1.2	101	77	96	0.46	/
OC(COc1ccc(C2C=CCC2)cc1)CN1CCCCC1 (centres undefined)	1.2	91	83	82	-0.01	-3
Cc1cccc2cc(CN(CC3CCCO3)C(=O)NC3CCCCC3)c(=O)[nH]c12 (centres undefined)	1	95	74	102	-0.81	10
O=C(c1ccco1)N1CCN(c2ncnc3scc(-c4cccs4)c23)CC1	1.1	88	43	69	-2	10
C1CCN(c2nc(N3CCCCC3)nc(N3CCNCC3)n2)CC1	1	85	0.4*	86	0.7	2
O=C(CSc1nnc2c3c4c(sc3ncn12)CCCC4)NCc1ccco1	1.2	102	28*	90	1.3	-3
CCOc1cccc(NC(=O)C2CC(=O)N(C)C(=Nc3ccccc3)S2)c1 (centres undefined)	1	94	21*	73	-1.4	3
O=C(Nc1nccs1)c1ccc(S(=O)(=O)NCc2cccs2)cc1	1.2	102	51	100	-0.83	9
Cc1ccc(NC(=O)N2CCCN(Cc3ccc(F)cc3)C2)cc1C	1.3	/	28*	38	-1.8	11
O=C(NC1CC1)C1CCCN1S(=O)(=O)c1ccc2ccccc2c1 (centres undefined)	1.1	95	18*	78	0.67	10
Oc1ccc(N=Nc2n[nH]c(-c3ccc(Cl)cc3)n2)cc1	/	/	/	/	-2.4	/
CC(C)Oc1ccc(C2CC(=O)N(c3ccc(N(C)C)cc3)C2=O)cc1 (centres undefined)	1.2	95	87	89	-4.2*	/
Cn1c(C(=O)NCCN2CCOCC2)cc2c(=O)n(C)c3ccccc3c21	1.1	97	88	89	/	4
CCn1c2ccccc2c2cc(NC(=O)CSc3nnc(-c4ccc(OC)c(OC)c4)n3N)ccc21	1.3	107	22*	83	-0.85	/
CCc1c(C)c2nncn2[nH]c1=O	1.1	98	84	105	-0.43	-4
O=C(CSc1nnc(COc2ccc(F)cc2)o1)N1c2ccccc2CCc2ccccc21	0.9	84	1.9*	109	-0.37	19
COc1ccc(Cc2nc(-c3ccc(NC(=O)c4cccnc4)cc3)no2)cc1	1	102	6.0*	120	-0.2	23
SMILES	MT1-MMP txn act	Lung fibro prol	H69AR inhibit	HUVEC inhibit	PTK2B oligo ant	Jurkat viability
Cc1cc(C)c(C#N)c(SCC2COc3ccccc3O2)n1 (centres undefined)	1.1	/	/	/	-3.3*	0
CC(C)C[C@H](N)c1nnc(S(=O)(=O)Cc2ccc(F)cc2)o1	0.9	67	5.9*	100	-0.48	10
CCS(=O)(=O)Nc1ccc(C(=O)c2ccccc2)cc1	1.1	94	95	98	-0.06	/
Cc1cc(C(=O)Nc2sc3c(c2C#N)CCC(C(C)(C)C)C3)no1 (centres undefined)	1.5	89	23*	67	-0.78	1
O=c1c2ccccc2nc(-c2cccc(Cl)c2)n1O	1.2	101	23*	100	0.5	14
CC1CCCCC1NC(=S)Nc1ccc(SC(F)F)cc1 (centres undefined)	1.2	44*	32*	42	-2	/
Cc1nc2sc3c(c2c2nc(-c4ccco4)nn12)CCCC3	1.2	73	9.1*	66	/	8
O=C(CNC(=S)NC(=O)c1ccco1)c1ccccc1	/	/	/	/	-0.82	/
Cn1ncc(N=Cc2c(O)ccc3ccccc23)c1C(=O)N1CCOCC1	1.2	99	82	101	0.06	/
CC(=O)Nc1ccc(Nc2ncnc3c2cnn3-c2cccc(C)c2)cc1	1.3	/	/	/	-0.02	-3
CCOc1cc(S(=O)(=O)N2CC=C(c3ccc(F)cc3)CC2)c(OCC)cc1-n1cnnn1	0.8	48*	12*	63	1.8	-8
COc1cccc(C(=O)Oc2cc(-c3ccccc3)no2)c1	1.1	105	102	92	-0.55	/
CC1SC(=NC(=O)C(C)N2C(=O)c3ccccc3C2=O)NC1=O (centres undefined)	1.2	98	93	88	-0.8	/
COc1ccccc1OCc1nc2c3c(-c4ccccc4)c(-c4ccccc4)oc3ncn2n1	1.2	85	25*	94	/	-3
CC(OC(=O)c1cc2sccc2n1C)C(=O)NCc1ccc2c(c1)OCO2 (centres undefined)	1.1	103	92	89	-1.1	1
COc1ccc2nc(NC(=O)CSc3nnnn3C3CCCCC3)sc2c1	1	110	49	87	1.5	1
CC1CCCC(C)N1C(=O)c1cccc2c1-c1ccccc1/C2=N/O (centres undefined)	1.2	88	80	48	-3.3*	/
CN1CCc2c(sc3c2C(=O)NC(c2cccc(OC(=O)c4cccs4)c2)N3)C1 (centres undefined)	/	/	/	/	/	1
N#Cc1nc(N2CCCCC2)nc(N2CCOCC2)n1	1.2	81	85	100	-0.13	42*
CC(/C=C/c1ccc2c(c1)OCO2)=N/NC(=O)CNc1ccc(C)cc1	/	/	/	/	1.1	/
Cn1c(=O)cc(SCC(=O)NCC2COc3ccccc3O2)c2ccccc21 (centres undefined)	1.2	40*	83	102	-0.06	4
CO/N=C/C(=N\Nc1ccc(OC)cc1)C(=O)c1ccc(OC)cc1	1.1	85	24*	91	-1.9	/
CCOc1ccc(-c2nc(N)nc(C)c2-c2ccc(OC)c(OC)c2)c(O)c1	1.1	98	95	105	-0.02	-2
Cc1cccc(-n2ncc3c(N4CCN(c5nc(C)cc(C)n5)CC4)ncnc32)c1	1.1	95	93	86	/	-5
Cc1ccsc1C1C=C(c2cccc(Br)c2)Nc2ncnn21 (centres undefined)	1.1	100	51	75	-2.3	1
CCCC1CCc2c(sc(NC(=O)OCC)c2C#N)C1 (centres undefined)	1.1	84	28*	56	-0.14	/
COCCn1c(C)cc(C(=O)CSc2nc3ccccc3o2)c1C	1.2	94	91	25*	0.26	13
